Reference: PubChem BioAssay AID588767 (The Scripps Research Institute Molecular Screening Center, 2011)
Calls of active or inactive are those of the source.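 How the source made its calls: active means inhibition of at least 50% at 0.1 µM compound; inactive means inhibition below 50%.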

Molecular target: Platelet-activating factor acetylhydrolase 2, cytoplasmic (Mus musculus) (UniProt Q8VDG7)
Assay: PAFAH2 inhibition in T-cell proteome, late-stage follow-up, selectivity assay for pPAFAH inhibitor project, cell lysate, gel-based competitive ABPP, fluorescence (AID 588767)
Details: BW5147 T-cell soluble proteome, FP-Rh, stronger effect = higher value
Method in brief: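 Medium: Dulbecco's phosphate-buffered saline | Test system: Mouse T-cell soluble proteome with native PAFAH2 | Amount: Soluble proteome at 1 mg/mL protein | Benchmarks: DMSO-only sample without compound as reference | Signal: in-gel fluorescence after SDS-PAGE | Timing: 30 min compound plus 30 min probe at 37 °C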

Sequence of Platelet-activating factor acetylhydrolase 2, cytoplasmic (Mus musculus) (Q8VDG7 whole entry, looked up): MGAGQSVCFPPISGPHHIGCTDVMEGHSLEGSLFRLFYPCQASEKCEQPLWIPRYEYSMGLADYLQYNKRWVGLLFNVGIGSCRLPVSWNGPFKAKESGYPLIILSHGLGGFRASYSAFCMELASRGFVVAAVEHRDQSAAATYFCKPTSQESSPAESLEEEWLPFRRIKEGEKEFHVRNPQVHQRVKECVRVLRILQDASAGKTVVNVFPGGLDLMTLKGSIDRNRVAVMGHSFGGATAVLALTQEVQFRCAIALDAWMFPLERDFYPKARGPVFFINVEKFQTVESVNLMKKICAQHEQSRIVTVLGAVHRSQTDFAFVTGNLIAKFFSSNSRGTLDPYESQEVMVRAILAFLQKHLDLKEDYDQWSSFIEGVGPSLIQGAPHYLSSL

Row | inhibition (at 0.1 µM) | inhibition (inhibition, at 1 µM) | inhibition (inhibition, at 10 µM) | Compound
1 | 0% (inactive) | 0% | 0% | Cc1cc(N2CCN(C(=O)Oc3ccc(-c4ccccc4)cn3)CC2)c2ccccc2n1
2 | 100% | – | – | COc1ccc2cc(-c3cnn(C(=O)N4CCCC4)n3)ccc2c1
